Data on two compounds can be found in ChEMBL document CHEMBL1124257, “An examination of O-2-isocephems as orally absorbable antibiotics” (J Med Chem, 1988).

≈ marks a conversion by molar mass, not a printed value.

For data set [1], the system named is Mus musculus. In words: Area under curve(AUC) was measured in mice after oral administration (50 mg/kg). The format is ADME, organism-based. The conditions noted are these: in vivo. In short, it runs like this:
(§1)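 Male Swiss-Webster mice (20 ± 2 g) were given a single 50 mg/kg oral dose by gavage. Blood concentrations and urine levels were measured by microbiological assay, and urinary recovery was taken over 0–6 h.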

A short description of data set [2]: (§2) Cmax was measured in mice after an oral dose of 50 mg/kg. The format is ADME, organism-based. Set-up: dose 50 mg/kg, route oral. The conditions noted are these: mouse, in vivo. The method, boiled down: as §1
The species named for data set [3] is Mus musculus. In words: Percentage of dose recovered after 0-6 hr in the urine of mice was measured. The settings on record: in vivo. The format is ADME, organism-based. The method, boiled down: as §1
A short description of data set [4]: Half life was measured. In kind it is ADME. In short, it runs like this:
as §1

Data set [5] concerns Escherichia coli. In words: Minimum inhibitory concentration (MIC) against Escherichia coli by 2-fold microdilution technique. The format is functional. The method, boiled down: (§3)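 For each organism, an overnight culture was grown in Mueller-Hinton broth at 37 °C. Twofold microtiter dilutions in Nutrient Broth covered 0.005–125 µg/mL. Each well received about 10^4 organisms, and plates were incubated 18 h at 37 °C. MIC was the lowest concentration giving no visible growth.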

Data set [6] has as its system Escherichia coli. Description: Minimum inhibitory concentration (MIC) […] against Escherichia coli. In kind it is functional. The method, boiled down: as §3
The subject of data set [7] is Haemophilus influenzae. Description: Minimum inhibitory concentration (MIC) against Haemophilus influenzae by 2-fold microdilution technique. The format is functional. The method, boiled down: as §3
For data set [8], the system named is Klebsiella pneumoniae. In words: Minimum inhibitory concentration (MIC) against Klebsiella pneumoniae by 2-fold microdilution technique. In kind it is functional. In short, it runs like this: as §3
Data set [9] has as its system Escherichia coli. In words: Protective dose (PD50) against Escherichia coli infected mice. In kind it is functional. The conditions noted are these: read-out: PD50. In short, it runs like this:
(§4)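 Male Swiss-Webster mice (20 ± 2 g) were challenged intraperitoneally with enough bacteria to kill untreated controls within 72 h. Drug was given orally by gavage twice: at 0 and 2 h after E. coli challenge, or at 1 and 3.5 h after S. pneumoniae challenge. PD50 is the dose in mg/kg per dose that protects 50% of animals.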

Data set [10] deals with Streptococcus pneumoniae. In words: Protective dose (PD50) against Streptococcus pneumoniae infected mice. In kind it is functional. In short, it runs like this:
as §4

Data set [11] concerns Proteus mirabilis. In words: Minimum inhibitory concentration (MIC) against Proteus mirabilis by 2-fold microdilution technique. The format is functional. The method, boiled down:
as §3
A general note: In broth dilution the organism is exposed to a series of concentrations in liquid medium.

Data set [12] has as its system Streptococcus pneumoniae. In words: Minimum inhibitory concentration (MIC) against Streptococcus pneumoniae by 2-fold microdilution technique. In kind it is functional. In short, it runs like this: as §3
Data set [13] relates to Streptococcus pneumoniae. Description: Minimum inhibitory concentration (MIC) […] against Streptococcus pneumoniae. The format is functional. The method, boiled down:
as §3

The subject of data set [14] is Enterococcus faecalis. In words: Minimum inhibitory concentration (MIC) against Streptococcus faecalis by 2-fold microdilution technique. In kind it is functional. The method, boiled down:
as §3

Data set [15] has as its system Streptococcus pyogenes. Description: Minimum inhibitory concentration (MIC) against Streptococcus pyogenes by 2-fold microdilution technique. In kind it is functional. In short, it runs like this: as §3
In data set [16] the test system is Staphylococcus aureus. Description: Minimum inhibitory concentration (MIC) against Staphylococcus aureus by 2-fold microdilution technique. In kind it is functional. In short, it runs like this: as §3
The subject of data set [17] is Mus musculus. Description: Area under curve(AUC) was measured in mice after oral administration. Set-up: concentration or dose not given beside the values; unit not given here. In kind it is ADME, organism-based. The settings on record: in vivo. The method, boiled down: as §1
In data set [18] the test system is Mus musculus. The data set is described as §2. In kind it is ADME, organism-based. Set-up: dose 50 mg/kg, route oral. The settings on record: in vivo. In short, it runs like this:
as §1

Setting [19] is: Escherichia coli, read-out: MIC.
Setting [20] is: Streptococcus pneumoniae, read-out: MIC.

For orientation: Cmax means the peak of the concentration-time curve. The half-life is the time needed for the level to fall by half in the phase considered. Consider `C=CC1=C(C(=O)O)N2C(=O)[C@@H](NC(=O)[C@H](N)c3ccc(O)cc3)[C@H]2CO1`, for which the AUC in data set [1] worked out at 30 µg/mL. In [2], this compound showed a Cmax of 26000 ng/mL. Also, in [3], the “Urinary recovery (% of dose, 0-6 h)” value stood at 73%. The half-life in data set [4] was 39 min. For the same compound, the MIC in [5] (setting [19]) came to 2 µg/mL (≈ 5.57 µM); in data set [6] (setting [19]), 2 µg/mL (≈ 5.57 µM); in data set [7] (Haemophilus influenzae, read-out: MIC), 1 µg/mL (≈ 2.78 µM); in [8] (Klebsiella pneumoniae, read-out: MIC), 8 µg/mL (≈ 22.3 µM); in [11] (Proteus mirabilis, read-out: MIC), 0.5 µg/mL (≈ 1.39 µM); in data set [12] (setting [20]) it was 0.03 µg/mL (≈ 0.0835 µM). Moreover, the MIC turned out to be 0.03 µg/mL (≈ 0.0835 µM) in data set [13] (setting [20]); 0.5 µg/mL (≈ 1.39 µM) in data set [14] (Enterococcus faecalis, read-out: MIC); 0.016 µg/mL (≈ 0.0445 µM) in [15] (Streptococcus pyogenes, read-out: MIC); 0.13 µg/mL (≈ 0.362 µM) in [16] (Staphylococcus aureus, read-out: MIC). In addition, the ED50 in [9] was found to be 2.1 mg/kg; in [10] (Streptococcus pneumoniae, read-out: PD50), 0.8 mg/kg.

Regarding `C/C=C/C1=C(C(=O)O)N2C(=O)[C@@H](NC(=O)[C@H](N)c3ccc(O)cc3)[C@H]2SC1.O` (relative stereo; 57) [CEFPROZIL, (E)-], the AUC in [17] stood at 45. For the same compound, the Cmax in data set [18] was 35000 ng/mL. Also, in data set [3], the “Urinary recovery (% of dose, 0-6 h)” value is listed as 65%. The same compound showed a T1/2 in data set [4] of 47 min. The MIC came to 8 µg/mL in data set [5]; 8 µg/mL in data set [6]; 4 µg/mL in data set [7]; 8 µg/mL in data set [8]; 1 µg/mL in data set [11]; 0.06 µg/mL in [12]. The MIC in [13] was 0.06 µg/mL; in [14], 4 µg/mL; in data set [15], 0.03 µg/mL; in [16] it was 0.25 µg/mL. This compound also came in with a PD50 in data set [10] of 0.5 mg/kg.
